Assay outcomes (PubChem)
This is a sample that favours compounds with a hit; in the whole collection about 1.5% have one here.
DAGLB inhibitor – DAGLB lipase inhibitors, primary screen, biochemical, fluorescence, HTS | Diacylglycerol lipase-beta (Homo sapiens), Q8NCG7 | 340,000 compounds, 0.059% hits | inhibition, % at 5.17 µM | AID 504411, 2011 | HEK293T DAGLB membrane lysate, EnzChek fluorogenic substrate; in the data active means inhibition above about 34%;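 further: 0% = enzyme with vehicle and 100% = wells lacking enzyme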
SIAE primary – human SIAE inhibitors, primary screen, biochemical, fluorescence polarization, FP-Rh probe, 1536-well HTS; Sialate O-acetylesterase (Homo sapiens), Q9HAT2; SIAE FP-Rh probe binding; inhibition, % at 9.66 µM; 370,000 compounds, 0.69% hits;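 active means inhibition above a cutoff: mean of compounds within the control limits plus 3 SD of those, cut at about 17% in these data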;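 further: 0% = plate median of compound wells and 100% = probe without SIAE protein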
HTRA1 inh – HTRA1 serine protease inhibitors, primary screen, biochemical, fluorescence polarization, HTS; Q92743; recombinant HTRA1, FP-rhodamine activity-based probe; inhibition, % at 5.96 µM; 340,000 compounds, 0.5% hits; AID 504803, 2011; in the data active means inhibition above about 36%;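 further: 0% = enzyme with DMSO and 100% = wells lacking enzyme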
Target sequence (Q92743 whole entry, looked up): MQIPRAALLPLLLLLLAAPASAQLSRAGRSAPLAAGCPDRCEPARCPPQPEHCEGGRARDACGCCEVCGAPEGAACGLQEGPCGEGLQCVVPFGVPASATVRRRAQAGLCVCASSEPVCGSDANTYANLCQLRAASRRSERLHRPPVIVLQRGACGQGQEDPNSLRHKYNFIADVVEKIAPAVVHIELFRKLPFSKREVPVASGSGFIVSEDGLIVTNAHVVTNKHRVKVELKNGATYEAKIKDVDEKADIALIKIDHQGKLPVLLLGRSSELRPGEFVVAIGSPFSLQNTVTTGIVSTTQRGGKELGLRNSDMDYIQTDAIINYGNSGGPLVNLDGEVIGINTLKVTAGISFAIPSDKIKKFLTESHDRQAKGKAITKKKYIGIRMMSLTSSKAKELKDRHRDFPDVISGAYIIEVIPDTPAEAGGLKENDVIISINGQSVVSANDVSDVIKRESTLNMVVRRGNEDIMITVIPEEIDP
TCR CD3 inh – inhibitors of human TCR-CD3 interaction, primary screen, biochemical, fluorescence, TAMRA-labeled TCR probe. T-cell receptor (TCR). inhibition, % at 9.4 µM. 360,000 compounds, 0.37% hits;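 further: recombinant mutant TCR 2C K166C tagged with TAMRA read by polarization; 0% = receptor in buffer alone and 100% = receptor with positive control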
mABHD4 FP – ABHD4 inhibitors, primary screen, biochemical, fluorescence polarization, mouse | 370,000 compounds, 0.54% hits | AID 720543, 2013 | inhibition, % at 8.92 µM | purified mABHD4, FP-Rh probe fluorescence polarization | (Lyso)-N-acylphosphatidylethanolamine lipase (Mus musculus), Q8VD66;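 active means inhibition exceeding the mean over every tested compound plus 3 SD, cut at about 30% in these data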;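 further: 0% = plate median of compound wells and 100% = S159A mutant with DMSO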
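Material: mouse ABHD4 enzyme, wild type; Benchmarks: S159A mutant high control, sample median low control; Buffer or medium: HEPES pH 7.0, NaCl, Pluronic buffer; Signal: fluorescence polarization; Read-out: percent inhibition of probe binding, normalized to plate controls; Timing: pre-incubation 45 min, probe exposure 60 min, at 25 °C; Dosing: 8.92 µM, single dose.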
HTRA1 inh conf – HTRA1 protease inhibitors, retest, confirmation, biochemical, fluorescence polarization | shares compounds with HTRA1 inh | recombinant HTRA1, FP-rhodamine activity-based probe | inhibition, % at 5.96 µM | 1,600 compounds, 66% hits | AID 540248, 2011;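 active means mean inhibition over three repeats above a set limit taken from the earlier primary screen, cut at about 37% in these data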;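 further: 0% = HTRA1 with DMSO and 100% = wells lacking HTRA1; inhibitors block probe binding so polarization drops and inhibition rises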
BSA TAMRA ctr – compounds interfering with TAMRA-BSA probe, counter-screen for TCR-CD3 interaction inhibitor project, biochemical, fluorescence, TAMRA-labeled BSA | TAMRA-labeled BSA probe fluorescence counterscreen | AID 652035, 2013 | inhibition, % at 9.4 µM | shares compounds with TCR CD3 inh | 1,200 compounds, 10% hits; in the data active means inhibition above about 23%;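 further: 0% = buffer low control and 100% = reference high control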
TCR-CD3 inh conf – TCR-CD3 interaction inhibitors, retest, confirmation, biochemical, fluorescence, TAMRA-labeled TCR probe; shares compounds with TCR CD3 inh; TAMRA-labeled TCR probe fluorescence binding assay; inhibition, % at 9.4 µM; 1,200 compounds, 48% hits; AID 652036, 2013
ABHD4 confirm – ABHD4 inhibitors, retest, confirmation, biochemical, fluorescence polarization, mouse | shares compounds with mABHD4 FP | purified mABHD4, FP-Rh probe fluorescence polarization | inhibition, % at 8.92 µM | 1,800 compounds, 55% hits;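 active means mean inhibition across replicates above the hit cutoff set in the primary screen, cut at about 30% in these data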;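 further: 0% = wild-type ABHD4 with DMSO and 100% = catalytically dead S159A mutant with DMSO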
SIAE confirm – human SIAE inhibitors, retest, confirmation, biochemical, fluorescence polarization, FP-Rh probe, triplicate; shares compounds with SIAE primary; SIAE FP-Rh activity-based probe; inhibition, % at 9.66 µM; 2,300 compounds, 13% hits; AID 1117263, 2014;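 active means mean inhibition of the replicates above the hit cutoff set in the primary screen, cut at about 17% in these data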;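 further: 0% = SIAE with DMSO and probe and 100% = probe without SIAE; inhibitors lower polarization as more probe stays unbound to SIAE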
The depositor's hits bear a star; x = not tested or not shown. Unless noted, no stated cut-off is given here; in the data, active means inhibition above about 19%; inactive means the rest.

SMILES	DAGLB inhibitor	SIAE primary	HTRA1 inh	TCR CD3 inh	mABHD4 FP	HTRA1 inh conf	BSA TAMRA ctr	TCR-CD3 inh conf	ABHD4 confirm	SIAE confirm
CN(C)S(=O)(=O)c1cccc(NC(=S)N/N=C/c2ccc(O)c(O)c2O)c1	11	35*	45*	51*	32*	49*	x	x	82*	27*
CC(C)CN(C(=O)COC(=O)Cn1cnc2ccccc2c1=O)C1CCS(=O)(=O)C1 (configuration not stated)	-3	4	2	9	9	x	x	x	x	x
Oc1c(Br)cc(Br)cc1CNc1cccc2cccnc12	18	32*	70*	6	56*	32	x	x	-10	15
O=C1C(N2CCOCC2)=Cc2cccc3cccc1c23	-2	49*	59*	87*	86*	39*	70*	47*	83*	27*
COC(=O)[C@]12C[C@H](CC(=O)NCc3cccc(C(F)(F)F)c3)C(=O)N(Cc3ccccc3)C1=C[C@H](COCc1ccccc1)O[C@@H]2C	x	8	x	x	-7	x	x	x	x	x
O=C(N/N=C/c1cc(Br)cc([N+](=O)[O-])c1O)c1ccc(NC(=O)c2ccc(F)cc2)cc1	17	53*	51*	58*	16	53*	-12	51*	x	0
CCCn1nnc(NC(=O)/C=C/c2ccco2)n1	1	3	2	12	-1	x	x	x	x	x
CN(/N=C\c1ccc(O)c(O)c1)c1nc(-c2ccccc2)cc(-c2ccccc2)n1	4	35*	39*	2	34*	66*	x	x	123*	-22
CCn1c(CSc2nnc(-c3ccncc3)n2C)nc2cc(C(=O)O)ccc21	-3	28*	66*	89*	23	56*	155*	109*	x	39*
Cn1c(O)c(/C=N/NC(=O)c2cc3ccccc3cc2O)c2ccccc21	5	23*	54*	50*	40*	55*	-13	53*	44*	10
O=C(O)c1cccc(S(=O)(=O)Nc2ccc([N+](=O)[O-])cc2O)c1	-2	-2	-2	-4	10	x	x	x	x	x
Cc1[nH]n(-c2cccc3ccccc23)c(=O)c1/C=N/NC(=O)c1cccc([N+](=O)[O-])c1	9	3	3	9	20	x	x	x	x	x
CC(=O)Nc1ccc(S(=O)(=O)Nc2nc3ccccc3nc2Nc2cccc(O)c2)cc1	7	3	5	2	18	x	x	x	x	x
COC(=O)[C@]12C[C@H](CC(=O)NCCCN3CCCC3=O)C(=O)N(Cc3ccc4c(c3)OCO4)C1=C[C@H](C(C)C)O[C@@H]2C1CC1	x	-4	x	x	5	x	x	x	x	x
Oc1ccc(NCc2cccs2)cc1	0	20*	37*	21*	54*	4	2	6	11	9
CCOC(=O)C(C(=O)OCC)c1cc(Br)c2noc3c2c1C(=O)c1ccccc1-3	-14	22*	48*	8	22	25	x	x	x	-2
Oc1ccc(/C=N/Nc2ccnc3cc(Cl)ccc23)c(O)c1O	13	41*	66*	20*	38*	65*	-16	22*	56*	33*
O=c1c2ccccc2sn1-c1ccccc1	0	4	-13	-9	3	x	x	x	x	x
